From PubChem
Shown are actives, neighbours in structure and some others; about 2.3% of the full set was active somewhere.
TRPC4 potent = TRPC4 (mouse) allosteric potentiation; actives 0.42% (n = 310,000); B-score at 10 µM; HEK293 TRPC4beta/mu-opioid, DAMGO EC20, Fluo-4 Ca2+ flux; active compounds read high; AID 2227; Q9QUQ5;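 active means B-score of calcium response area above 5 SD of library B-scores, with initial fluorescence ratio within 5 SD of library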;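 further: B-score of integrated fluorescence ratio over time as area under calcium response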
TRPC4 agonist = opens the mouse TRPC4 cation channel; actives 0.49% (n = 310,000); B-score at 10 µM; HEK293 TRPC4beta/mu-opioid, Fluo4 calcium fluorescence; active compounds read high; Q9QUQ5;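 active means B-score above 5 SD of library B-scores, and initial fluorescence ratio not above library mean plus 5 SD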;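 further: positive B-score marks a calcium rise read as TRPC4 activation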
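Assay system – TRPC4beta and mu-opioid receptor HEK293 stable cells · Measured by – Fluo4 fluorescence, kinetic · Schedule – dye loading 45 min room temperature, 110 s kinetic read · Read-out – B-scored integrated calcium fluorescence ratio · Controls – buffer and maximal DAMGO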
TRPC6 act = activators of mouse TRPC6 channel; HEK293-TRPC6 membrane potential dye fluorescence; active compounds read high; B-score at 10 µM; actives 0.13% (n = 310,000); AID 2550;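 active means B-score of the integrated fluorescence ratio above library mean plus 3 SD, and starting fluorescence ratio within library mean plus 5 SD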;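 further: higher score means more depolarization so channel activation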
Target sequence (Q61143 whole entry, looked up): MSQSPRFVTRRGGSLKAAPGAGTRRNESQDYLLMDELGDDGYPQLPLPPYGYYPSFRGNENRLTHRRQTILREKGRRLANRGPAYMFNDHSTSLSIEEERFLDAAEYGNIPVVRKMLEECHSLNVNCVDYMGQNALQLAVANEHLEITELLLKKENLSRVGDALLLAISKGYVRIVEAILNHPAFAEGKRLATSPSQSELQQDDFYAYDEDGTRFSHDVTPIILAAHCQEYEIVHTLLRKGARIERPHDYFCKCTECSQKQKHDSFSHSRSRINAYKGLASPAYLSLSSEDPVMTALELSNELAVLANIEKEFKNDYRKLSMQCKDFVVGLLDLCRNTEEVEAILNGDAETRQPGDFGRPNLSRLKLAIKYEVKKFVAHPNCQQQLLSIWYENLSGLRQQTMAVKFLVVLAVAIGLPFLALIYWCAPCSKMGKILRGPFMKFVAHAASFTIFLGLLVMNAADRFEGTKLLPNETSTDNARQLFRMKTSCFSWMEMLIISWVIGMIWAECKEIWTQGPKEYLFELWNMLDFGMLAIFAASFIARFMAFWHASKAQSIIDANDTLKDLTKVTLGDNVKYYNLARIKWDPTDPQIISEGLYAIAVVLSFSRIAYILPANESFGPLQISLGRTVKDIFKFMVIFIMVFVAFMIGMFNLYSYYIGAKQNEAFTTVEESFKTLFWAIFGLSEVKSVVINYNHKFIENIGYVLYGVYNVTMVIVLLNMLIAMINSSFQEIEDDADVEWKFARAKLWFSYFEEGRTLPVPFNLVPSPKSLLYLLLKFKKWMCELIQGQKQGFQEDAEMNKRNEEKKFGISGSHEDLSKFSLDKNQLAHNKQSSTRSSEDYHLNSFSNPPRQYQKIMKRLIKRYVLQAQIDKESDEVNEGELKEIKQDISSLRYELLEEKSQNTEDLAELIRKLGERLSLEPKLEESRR
TRPC4 block = blocks the mouse TRPC4 cation channel | B-score at 10 µM | actives 0.39% (n = 300,000) | HEK293 TRPC4beta/mu-opioid, DAMGO-evoked Fluo4 calcium flux; active compounds read low;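 active means B-score over 3 SD under the library average, no early fluorescence shift, positive overall ratio signal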
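Assay system – HEK293 line stably carrying TRPC4beta and mu-opioid receptor · Doses – single dose · Detection – Fluo4 calcium-dye fluorescence, kinetic read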
TRPC6 inhibitor = blocks the mouse TRPC6 cation channel. Q61143. HEK293-TRPC6, membrane potential dye, ACh-evoked depolarization; active compounds read low. B-score at 10 µM. actives 1.1% (n = 310,000). AID 2553;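 active means B-score under library mean minus 3 SD, initial fluorescence not abnormally high, positive integrated signal ratio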;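 further: B-score derived from integrated fluorescence ratio over the kinetic read; more negative B-score means stronger inhibition of depolarization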
Active calls of the source: *; i = inactive.

SMILES	TRPC4 potent	TRPC4 agonist	TRPC6 act	TRPC4 block	TRPC6 inhibitor
Clc1ccc(OCC#CCN2CCCC2)cc1	24*	i	i	i	i
CN1CCN(Cc2nc3ccccc3n2C)CC1	11*	i	i	i	i
CCc1ccc(OCCCN=C(C)c2c(O)n(C)c(=O)n(C)c2=O)cc1	16*	i	i	i	i
O=C(Nc1ccccc1Cl)OC1CN2CCC1CC2 (centres undefined)	25*	i	i	i	i
CCCCn1c(NS(=O)(=O)c2ccccc2)c(C(=O)OCC)c2nc3ccccc3nc21	i	i	i	i	i
CCN(CC)P(=O)(/C=C(\Cl)c1ccccc1)/C=C(\Cl)c1ccccc1	17*	i	i	i	i
CCN(CC)c1ccc(CNCCc2ccc(F)cc2)cc1	i	51*	i	i	i
CN[C@H]1C[C@H]2O[C@@](C)([C@H]1OC)n1c3ccccc3c3c4c(c5c6ccccc6n2c5c31)C(=O)NC4	27*	i	i	i	-5.8*
CCOc1ccc(-n2c(-c3ccoc3)nc3ccccc3c2=O)cc1	i	i	i	i	i
CNc1cc(N2CCN(C)CC2)ccc1[N+](=O)[O-]	i	i	i	i	i
O=c1[nH]c(=O)n(Cc2ccc(F)cc2)c(O)c1C=NCCCn1ccnc1	i	i	i	i	i
COc1ccc(CC2c3cc(OC)c(OC)cc3CCN2C)cc1OC (centres undefined)	i	i	i	i	i
CCCCc1ncc(CN2CCCC(C(=O)c3ccc(SC)cc3)C2)[nH]1 (centres undefined)	i	i	i	-6*	i
O=c1[nH]c(=O)n(Cc2ccc(F)cc2)c(O)c1C=NCCCO	i	57*	i	-5*	i
COc1ccccc1CCNC1CCCCCC1	i	i	i	i	i
CCCN1CCC[C@@H]2Cc3nc(N)ncc3C[C@H]21	11*	i	i	i	i
COCc1ccc(CN2CCCC(C(=O)c3sccc3C)C2)o1 (centres undefined)	i	i	i	i	i
CC1=C(C(=O)OC(C)C)[C@]2(C(=O)N(CC(N)=O)c3ccccc32)C(C#N)=C(N)O1	i	i	i	i	i
COc1ccc(-c2csc(NC(=O)COC(=O)Cc3ccccc3)n2)cc1OC	i	i	i	i	i
C[N+]1(CCC(C(N)=O)(c2ccccc2)c2ccccc2)CCCCC1	i	i	i	i	-9.7*
COc1ccc2c(c1O)C13CCN(C)C(C2)C1CCC(=O)C3 (centres undefined)	i	93*	i	i	i
COc1ccc(CC(C)NCCc2ccc(OC)c(OC)c2)cc1 (centres undefined)	i	i	i	i	i
COC(=O)C1C2c3ccccc3C(c3ccccc32)C1C(=O)OC (centres undefined)	i	i	i	i	i
Cc1ccc(CN2C3CCCC2CC(NC(=S)NCc2ccccc2)C3)cc1 (centres undefined)	i	i	i	-8*	i
COc1ccc(CNCCc2cccc(F)c2)c2ccccc12	i	57*	i	i	i
SMILES	TRPC4 potent	TRPC4 agonist	TRPC6 act	TRPC4 block	TRPC6 inhibitor
C=CC1CN2CCC1CC2c1[nH]c2ccccc2c1CCO (centres undefined)	i	i	i	i	i
CCOc1ccc(-c2c(C)n(-c3ccc(OCC)cc3)c3[n+]2CCCCC3)cc1	i	i	13*	i	-9.4*
CCc1nccc2c1[nH]c1ccccc12	i	i	i	-6*	i
O=C(COc1ccc(Cl)cc1)N(c1ccc(Cl)cc1)C1CN2CCC1CC2 (centres undefined)	i	i	i	i	i
CCc1n[nH]c(CCN)n1	i	155*	i	i	i
CCCCn1c(NC(=O)c2ccc(Br)o2)c(C(=O)OCC)c2nc3ccccc3nc21	i	i	15*	i	i
Cc1c(C(=O)C(=O)N2CCC3(CC2)OCCO3)c2ccccc2n1C	i	i	i	i	i
COc1ccc(OCCOc2cccc(C=C3C(=O)NC(=O)NC3=O)c2)cc1	i	i	i	i	i
C=C(C)[C@@]12OC3(c4ccccc4)O[C@@H]1C1[C@@H]4O[C@]4(CO)[C@@H](O)[C@]4(O)C(=O)C(C)=C[C@H]4[C@@]1(O3)[C@H](C)[C@H]2OC(=O)/C=C/C=C/c1ccccc1 (some centres undefined)	i	i	i	-6*	i
OC1/C(=C/c2ccccc2F)N2CCC1CC2 (centres undefined)	i	i	i	i	i
COc1cccc(CN2CCNCC2)c1OC	i	i	i	i	i
O=[N+]([O-])c1ccc(N2CCNCC2)cc1NC1CC1	i	117*	i	i	i
Cc1ccc(C)c(-n2c(C)nc3ccccc3c2=O)c1	i	i	i	i	i
CN1CCN(C(=O)O[C@H]2c3nccnc3C(=O)N2c2ccc(Cl)cn2)CC1	i	i	i	i	i
CCOC(=O)c1cccc(-[n+]2c(-c3ccccc3)cc(-c3ccccc3)cc2-c2ccccc2)c1	i	i	i	i	i
C[C@@H](N)Cc1cnc[nH]1	i	197*	i	i	i
c1ccc(-c2cc(-c3ccccc3)[n+](-c3ccccc3)c(-c3ccccc3)c2)cc1	18*	i	i	i	i
Cc1cc(OCC(=O)NCc2ccc(S(N)(=O)=O)cc2)c2c3c(c(=O)oc2c1)CCC3	i	i	i	i	i
O=C(c1ccc(Cl)cc1)C1CCCN(Cc2ccc3ncccc3c2)C1 (centres undefined)	i	80*	i	i	i
N=Cc1c(O)n(-c2ccccc2)c(=O)n(-c2ccccc2)c1=O	i	i	i	i	i
Cc1ccc(N=C(/N=C(\N)N[N+](=O)[O-])Nc2ccc(C)cc2)cc1	i	i	i	i	i
COc1ccc(CNCCc2ccc(Cl)cc2)c(OC)c1OC	i	62*	i	i	i
C/C=C(\C)C(=O)OC1C(C)=C2C(C1OC(=O)CCCCC)C(C)(OC(C)=O)CC(OC(=O)CCC)C1(O)C2OC(=O)C1(C)O (centres undefined)	i	71*	i	i	-5.8*
